Laboratory results as given in ChEMBL document CHEMBL1151223, “Antimycotic spirostanol saponins from Solanum hispidum leaves and their structure-activity relationships” (2004).
≈ marks a conversion by molar mass, not a printed value.

How the values were obtained:
[1] = system: Trichophyton mentagrophytes; assay: Antimycotic activity against Trichophyton mentagrophytes ATCC 28185 after 72 hrs; format: functional; details: ATCC 28185, 72 h
Outline: (§1)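 Agar dilution MIC on Sabouraud glucose agar; the filamentous fungi were maintained on potato dextrose agar at 27 °C. DMSO stocks were diluted 2-fold and added to the medium: pure compounds 400-3.125 µg/mL, extracts 10-1.25 mg/mL, references 128-1 µg/mL; final DMSO at most 2%. A hemocytometer-counted spore inoculum was loop-applied to the agar surface, and plates were incubated at 29 °C for 72 h. MIC was the lowest concentration with no visible growth; run in triplicate.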

[2] = system: Trichophyton rubrum; assay: Antimycotic activity against Trichophyton rubrum ATCC 28188 after 72 hrs; format: functional; details: ATCC 28188, 72 h; outline: as §1
[3] = system: Candida albicans; assay: Antimycotic activity against Candida albicans ATCC 10231 after 24 hrs; details: ATCC 10231, 24 h
[4] = system: Aspergillus niger; assay: Antimycotic activity against Aspergillus niger ATCC 10335 after 48 hrs; details: ATCC 10335, 48 h
[5] = system: Candida albicans; assay: Antimycotic activity against Candida albicans ATCC 10231 after 48 hrs; format: functional

C[C@@H]1CO[C@@]2(O[C@H]3C[C@H]4[C@@H]5C[C@H](O[C@@H]6O[C@H](C)[C@@H](O)[C@H](O[C@@H]7OC[C@@H](O)[C@H](O)[C@H]7O)[C@H]6O)[C@H]6C[C@@H](O)CC[C@]6(C)[C@H]5CC[C@]4(C)[C@H]3[C@@H]2C)[C@H](O)C1
MIC [1]: 100 µg/mL (≈ 138 µM) | MIC [2]: 100 µg/mL (≈ 138 µM) | MIC [3]: > 400 µg/mL | MIC [4]: > 400 µg/mL

C[C@@H]1CC[C@@]2(OC1)O[C@H]1C[C@H]3[C@@H]4C[C@H](O[C@@H]5O[C@H](C)[C@@H](O)[C@H](O[C@@H]6O[C@H](C)[C@@H](O)[C@H](O)[C@@H]6O)[C@H]5O)[C@H]5C[C@@H](O)CC[C@]5(C)[C@H]4CC[C@]3(C)[C@H]1[C@@H]2C
MIC [1]: 200 µg/mL (≈ 276 µM) | MIC [2]: 50 µg/mL (≈ 69 µM) | MIC [3]: 200 µg/mL (≈ 276 µM) | MIC [4]: 400 µg/mL (≈ 552 µM)

NYSTATIN
MIC [5]: 8 µg/mL

C[C@@H]1CC[C@@]2(OC1)O[C@H]1C[C@H]3[C@@H]4C[C@H](O[C@@H]5O[C@H](C)[C@@H](O)[C@H](O)[C@H]5O)[C@H]5C[C@@H](O)CC[C@]5(C)[C@H]4CC[C@]3(C)[C@H]1[C@@H]2C
MIC [1]: 25 µg/mL (≈ 43.2 µM) | MIC [2]: 50 µg/mL (≈ 86.4 µM) | MIC [3]: 200 µg/mL (≈ 346 µM) | MIC [4]: > 400 µg/mL

C[C@H]1CC[C@@]2(OC1)O[C@H]1C[C@H]3[C@@H]4C[C@H](O[C@@H]5O[C@H](C)[C@@H](O)[C@H](O[C@@H]6OC[C@@H](O)[C@H](O)[C@H]6O)[C@H]5O)[C@H]5C[C@@H](O)CC[C@]5(C)[C@H]4CC[C@]3(C)[C@H]1[C@@H]2C
MIC [1]: 25 µg/mL (≈ 35.2 µM) | MIC [2]: 25 µg/mL (≈ 35.2 µM) | MIC [3]: > 400 µg/mL | MIC [4]: > 400 µg/mL

C[C@@H]1CO[C@@]2(O[C@H]3C[C@H]4[C@@H]5C[C@H](O[C@@H]6O[C@H](C)[C@@H](O)[C@H](O[C@@H]7OC[C@@H](O)[C@H](O)[C@H]7O)[C@H]6O)[C@H]6C[C@@H](O)CC[C@]6(C)[C@H]5CC[C@]4(C)[C@H]3[C@@H]2C)[C@@H](O)C1
MIC [1]: 25 µg/mL (≈ 34.4 µM) | MIC [2]: 25 µg/mL (≈ 34.4 µM) | MIC [3]: > 400 µg/mL | MIC [4]: > 400 µg/mL

Clc1ccc(COC(Cn2ccnc2)c2ccc(Cl)cc2Cl)c(Cl)c1 (stereo not given) [MICONAZOLE]
MIC [1]: 4 µg/mL (≈ 9.61 µM) | MIC [2]: 4 µg/mL (≈ 9.61 µM) | MIC [4]: 8 µg/mL (≈ 19.2 µM)

C[C@@H]1CC[C@@]2(OC1)O[C@H]1C[C@H]3[C@@H]4C[C@H](O[C@@H]5O[C@H](C)[C@@H](O)[C@H](O[C@@H]6OC[C@@H](O)[C@H](O)[C@H]6O)[C@H]5O)[C@H]5C[C@@H](O)CC[C@]5(C)[C@H]4CC[C@]3(C)[C@H]1[C@@H]2C
MIC [1]: 12.5 µg/mL (≈ 17.6 µM) | MIC [2]: 12.5 µg/mL (≈ 17.6 µM) | MIC [3]: 200 µg/mL (≈ 281 µM) | MIC [4]: 100 µg/mL (≈ 141 µM)

C[C@H]1CO[C@@]2(O[C@H]3C[C@H]4[C@@H]5C[C@H](O[C@@H]6O[C@H](C)[C@@H](O)[C@H](O[C@@H]7O[C@H](C)[C@@H](O)[C@H](O)[C@@H]7O)[C@H]6O)[C@H]6C[C@@H](O)CC[C@]6(C)[C@H]5CC[C@]4(C)[C@H]3[C@@H]2C)[C@@H](O)C1
MIC [1]: 200 µg/mL (≈ 270 µM) | MIC [2]: 200 µg/mL (≈ 270 µM) | MIC [3]: 200 µg/mL (≈ 270 µM) | MIC [4]: 200 µg/mL (≈ 270 µM)

C[C@@H]1CC[C@@]2(OC1)O[C@H]1C[C@H]3[C@@H]4C[C@H](O[C@@H]5OC[C@@H](O)[C@H](O)[C@H]5O)[C@H]5C[C@@H](O)CC[C@]5(C)[C@H]4CC[C@]3(C)[C@H]1[C@@H]2C
MIC [1]: 100 µg/mL (≈ 177 µM) | MIC [2]: 100 µg/mL (≈ 177 µM) | MIC [3]: 200 µg/mL (≈ 354 µM) | MIC [4]: > 400 µg/mL

C[C@H]1CC[C@@]2(OC1)O[C@H]1C[C@H]3[C@@H]4C[C@H](O[C@@H]5O[C@H](C)[C@@H](O)[C@H](O)[C@H]5O)[C@H]5C[C@@H](O)CC[C@]5(C)[C@H]4CC[C@]3(C)[C@H]1[C@@H]2C
MIC [1]: 25 µg/mL (≈ 43.2 µM) | MIC [2]: 50 µg/mL (≈ 86.4 µM) | MIC [3]: > 400 µg/mL | MIC [4]: > 400 µg/mL
